Assay results: ChEMBL document CHEMBL2434878, “Synthesis and antimycobacterial activity of analogues of the bioactive natural products sampangine and cleistopholine” (Eur J Med Chem, 2013)
Values after ≈ are worked out from the molar mass of the structure shown.

Assays:
Mycobacterium ulcerans = assay: Antimicrobial activity against Mycobacterium ulcerans 1615 expressing luciferase reporter gene assessed as growth inhibition after 6 days by luminometry; assay type: functional; details: Mycobacterium ulcerans, 1615, 144 h
In short: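 Luminescent M. ulcerans 1615 carrying pSMT1 luciferase plasmid, grown at 32 °C in 7H9 with 10% OADC and 0.2% glycerol. Serial dilutions from 10 mM DMSO stocks in 7H9 + 10% FCS; bacteria dosed at 50,000 RLU/ml, triplicate wells. After 6 days, light read over 10 s following 1% n-decanal in ethanol. GI50 taken at 50% growth reduction versus untreated culture.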

[1] = Antimicrobial activity against Mycobacterium avium subsp. avium ATCC 19698 expressing luciferase reporter gene assessed as growth inhibition after 6 days by luminometry; assay type: functional; details: ATCC 19698, 144 h
[2] = tested on: Mycobacterium avium subsp. paratuberculosis; assay: Antimicrobial activity against Mycobacterium avium subsp. paratuberculosis ATCC 15769 expressing luciferase reporter gene assessed as growth inhibition after 6 days by luminometry; assay type: functional; details: ATCC 15769, 144 h
[3] = tested on: Mycobacterium tuberculosis; assay: Antimicrobial activity against Mycobacterium tuberculosis H37Rv ATCC 27294 expressing luciferase reporter gene infected in mouse J774 macrophages assessed as intracellular growth inhibition at 0.5 uM after 4 days by luminometry relative to untreated control; assay type: functional; details: H37Rv ATCC 27294, J774, 96 h, read-out: GI
In short: (§1)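 J774.A1 murine macrophages were seeded at 40,000 cells/well, recovered overnight and infected with luminescent H37Rv. From 24 h post-infection, cells were treated for 4 days in DMEM with penicillin and fungizone, without gentamicin. Growth was read by luminescence after 1% n-decanal and expressed as percent inhibition versus untreated, in triplicate. Macrophage viability was checked by trypan blue.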

[4] = tested on: Mycobacterium tuberculosis; assay: Antimicrobial activity against Mycobacterium tuberculosis H37Rv ATCC 27294 expressing luciferase reporter gene infected in mouse J774 macrophages assessed as intracellular growth inhibition at 1 uM after 4 days by luminometry relative to untreated control; assay type: functional; details: H37Rv ATCC 27294, J774, 96 h, read-out: GI; in short: as §1
[5] = tested on: Mycobacterium tuberculosis; assay: Antimicrobial activity against Mycobacterium tuberculosis H37Rv ATCC 27294 expressing luciferase reporter gene infected in mouse J774 macrophages assessed as intracellular growth inhibition at 2 uM after 4 days by luminometry relative to untreated control; assay type: functional; details: H37Rv ATCC 27294, J774, 96 h, read-out: GI; in short: as §1
[6] = Therapeutic index, ratio of IC50 for human HepG2/C3A cells to GI50 for Mycobacterium tuberculosis H37Rv ATCC 27294; assay type: cell-based; details: read-out: TI
In short: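 TI is NI50/GI50. NI50 came from a neutral red uptake assay in C3A hepatocytes (40,000 cells/well, 24 h exposure at 37 °C, 3 h dye, OD 530 nm with 620 nm reference): the concentration reducing dye uptake by 50%. GI50 came from the 6-day luminescent H37Rv assay.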

[7] = Cytotoxicity against human HepG2/C3A cells after 24 hrs by neutral red dye uptake assay; assay type: cell-based
[8] = tested on: Mycobacterium tuberculosis; assay: Antimicrobial activity against Mycobacterium tuberculosis H37Rv ATCC 27294 expressing luciferase reporter gene assessed as growth inhibition after 6 days by luminometry; assay type: functional; details: H37Rv ATCC 27294, 144 h
In short: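 Luminescent H37Rv (pSMT1, V. harveyi luciferase) was declumped by filtration, adjusted to 50,000 RLU/ml in 7H9-10% FCS, and exposed to serial compound dilutions in triplicate for 6 days at 37 °C. Light was read for 10 s after adding 1% n-decanal. GI50 is the concentration giving 50% growth reduction versus untreated culture.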

[9] = tested on: Mycobacterium tuberculosis; assay: Antimicrobial activity against Mycobacterium tuberculosis H37Rv ATCC 27294 expressing luciferase reporter gene assessed as reduction in bacterial count after 6 days by luminometry; assay type: functional; details: H37Rv ATCC 27294, 144 h
In short: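 MIC by serial dilution in the 6-day luminescent H37Rv assay (7H9-10% FCS, 50,000 RLU/ml inoculum, triplicate wells, n-decanal read-out). MIC is the concentration giving at least one log10 reduction in signal versus the untreated control.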

[10] = tested on: Mycobacterium tuberculosis; assay: Antimicrobial activity against Mycobacterium tuberculosis H37Rv ATCC 27294 expressing luciferase reporter gene assessed as growth inhibition at 0.1 uM after 6 days by luminometry relative to control; assay type: functional; details: H37Rv ATCC 27294, 144 h, read-out: GI
In short: (§2)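 Single-concentration screen of the luminescent H37Rv reporter strain in 7H9-10% FCS, inoculated at 50,000 RLU/ml, 6 days at 37 °C. Luminescence was read after n-decanal addition. Percent inhibition is versus the untreated culture, as the mean of triplicate cultures.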

[11] = tested on: Mycobacterium tuberculosis; assay: Antimicrobial activity against Mycobacterium tuberculosis H37Rv ATCC 27294 expressing luciferase reporter gene assessed as growth inhibition at 1 uM after 6 days by luminometry relative to control; assay type: functional; details: H37Rv ATCC 27294, 144 h, read-out: GI; in short: as §2
[12] = tested on: Mycobacterium tuberculosis; assay: Antimicrobial activity against Mycobacterium tuberculosis H37Rv ATCC 27294 expressing luciferase reporter gene assessed as growth inhibition at 10 uM after 6 days by luminometry relative to control; assay type: functional; details: H37Rv ATCC 27294, 144 h, read-out: GI; in short: as §2
[13] = Genotoxicity in human HepG2/C3A cells assessed as genomic DNA fragmentation at 10 uM after 24 hrs by comet assay; assay type: toxicity, cell-based
In short: (§3)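 Alkaline comet assay: C3A cells at 100,000/well recovered overnight, then 24 h at 37 °C, 5% CO2 with serial dilutions from DMSO stock in DMEM + 10% FCS. Cells embedded in low-melting agarose, lysed 1 h, electrophoresed 20 min at 300 mA, neutralized, gel red stained. Tail DNA as % of head + tail DNA by fluorescence microscopy; Mann–Whitney test.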

[14] = Genotoxicity in human HepG2/C3A cells assessed as genomic DNA fragmentation at 1 to 3 uM after 24 hrs by comet assay; assay type: toxicity, cell-based; in short: as §3
[15] = tested on: Mycobacterium intracellulare; assay: Antimicrobial activity against Mycobacterium intracellulare; assay type: functional

Row | SMILES | GI50 (Mycobacterium ulcerans) [µM] | GI50 [1] [µM] | GI50 [2] [µM] | inhibition of growth at 0.5 µM [3] [%] | inhibition of growth at 1 µM [4] [%] | inhibition of growth at 2 µM [5] [%] | selectivity ratio [6] | IC50 [7] [µM] | GI50 [8] [µM] | MIC90 [9] [µM] | inhibition of growth at 0.1 µM [10] [%] | inhibition of growth at 1 µM [11] [%] | inhibition of growth at 10 µM [12] [%] | Activity [13] | Activity [14] | MIC [15] [µg/mL]
1 | O=C1c2ccccc2-c2nccc3nc(-c4ccc(F)cc4)cc1c23 | 9.23 | 3.98 | 3.56 | 15.3 | 30.2 | 65.5 | > 72.4 | > 50 | 0.69 | 1.5 (≈ 0.489 µg/mL) | 53 | 100 | 100 | – | – | –
2 | COc1ccc(-c2cc3c(c(/C=C/N(C)C)n2)C(=O)c2ccccc2C3=O)cc1 | 7.65 | 2.98 | 3.06 | 9.3 | 26.3 | 47.1 | 92.5 | 33.3 | 0.36 | 0.88 (≈ 0.338 µg/mL) | 42 | 100 | 100 | Non-toxic | Non-toxic | –
3 | Cc1ccc(-c2cc3c4c(nccc4n2)-c2ccccc2C3=O)cc1 | – | – | – | 7 | 34.6 | 47.2 | 16.6 | 7.14 | 0.43 | 1.31 (≈ 0.422 µg/mL) | 73 | 100 | 100 | – | – | –
4 | NNC(=O)c1ccncc1 [ISONIAZID] | – | – | – | 76.4 | 92.8 | 97.3 | – | – | 0.01 | 0.09 (≈ 0.0123 µg/mL) | 99 | 100 | 100 | – | – | –
5 | CO[C@H]1/C=C/O[C@@]2(C)Oc3c(C)c(O)c4c(O)c(c(/C=N/N5CCN(C)CC5)c(O)c4c3C2=O)NC(=O)/C(C)=C\C=C\[C@H](C)[C@H](O)[C@@H](C)[C@@H](O)[C@@H](C)[C@H](OC(C)=O)[C@@H]1C [RIFAMPIN] | – | – | – | – | – | – | – | – | 0.03 | 0.12 (≈ 0.0988 µg/mL) | 99 | 100 | 100 | – | – | 0.5 (≈ 0.608 µM)
6 | CN(C)/C=C/c1nc(-c2ccccc2)cc2c1C(=O)c1ccccc1C2=O | 8.65 | 4.89 | 3.68 | 13.4 | 34.6 | 49.5 | 46.9 | 24.4 | 0.52 | 1.4 (≈ 0.496 µg/mL) | 45 | 100 | 100 | – | – | –
7 | O=C1c2ccccc2-c2nccc3nc(-c4ccccc4)cc1c23 | 10.6 | 4.22 | 3.21 | 14.6 | 32.6 | 48.2 | 39.1 | 21.5 | 0.55 | 1.2 (≈ 0.37 µg/mL) | 67 | 95 | 100 | – | – | –
8 | CCOc1nc2c3c(ncc(Br)c3c1Br)-c1ccccc1C2=O | – | – | – | – | – | – | – | – | – | – | – | – | – | – | – | 25 (≈ 57.6 µM)
9 | O=C1c2ccccc2C(=O)c2c(O)cc(-c3ccccc3)cc21 | 12.6 | 5.02 | 4.71 | 36.6 | 49 | 68.3 | 12.6 | 10.8 | 0.86 | 2.12 (≈ 0.637 µg/mL) | 15 | 88 | 100 | – | – | –
10 | O=C1c2ccccc2-c2nccc3nc(-c4ccc(Cl)cc4)cc1c23 | – | – | – | 2.27 | 20.3 | 44.2 | > 69.4 | > 50 | 0.72 | 1.85 (≈ 0.634 µg/mL) | 77 | 99 | 99 | – | – | –
11 | COc1ccc(-c2cc(O)c3c(c2)C(=O)c2ccccc2C3=O)cc1 | 7.55 | 3.01 | 3.52 | 21.6 | 27.6 | 42.3 | 4.2 | 1.87 | 0.45 | 0.92 (≈ 0.304 µg/mL) | 35 | 92 | 100 | Toxic | Non-toxic | –
12 | CN[C@@H]1[C@H](O[C@H]2[C@H](O[C@H]3[C@H](O)[C@@H](O)[C@H](N=C(N)N)[C@@H](O)[C@@H]3N=C(N)N)O[C@@H](C)[C@]2(O)C=O)O[C@@H](CO)[C@H](O)[C@H]1O [STREPTOMYCIN] | – | – | – | – | – | – | – | – | – | – | – | – | – | – | – | 2 (≈ 3.44 µM)
13 | Cc1ccc(-c2cc3c(c(/C=C/N(C)C)n2)C(=O)c2ccccc2C3=O)cc1 | 8.59 | 3.69 | 4.83 | 15.9 | 36.2 | 48.7 | 40.4 | 27.9 | 0.69 | 1.5 (≈ 0.553 µg/mL) | 39 | 100 | 100 | – | – | –
14 | CN(C)/C=C/c1nc(-c2ccc(F)cc2)cc2c1C(=O)c1ccccc1C2=O | 7.49 | 3.65 | 3.23 | 10.2 | 27.3 | 60.5 | 91 | 37.3 | 0.41 | 0.88 (≈ 0.328 µg/mL) | 35 | 92 | 100 | – | – | –
15 | COc1ccc(-c2cc3c4c(nccc4n2)-c2ccccc2C3=O)cc1 | 8.56 | 3.56 | 2.54 | 10 | 38.5 | 51.5 | > 135 | > 50 | 0.37 | 0.92 (≈ 0.311 µg/mL) | 81 | 99 | 100 | Toxic | Non-toxic | –
16 | CN(C)/C=C/c1nc(-c2ccc(Cl)cc2)cc2c1C(=O)c1ccccc1C2=O | 7.69 | 3.88 | 3.95 | 19.8 | 35.6 | 54.4 | 34.2 | 18.8 | 0.55 | 1.1 (≈ 0.428 µg/mL) | 34 | 91 | 100 | – | – | –
17 | O=C1c2ccccc2-c2nccc3c2c1nc1ccccc13 [BENZOSAMPANGINE] | – | – | – | – | – | – | – | – | – | – | – | – | – | – | – | 0.39 (≈ 1.38 µM)
18 | Cc1ccnc2c1C(=O)c1ccccc1C2=O [CLEISTOPHOLINE] | – | – | – | – | – | – | – | – | – | – | – | – | – | – | – | 12.5 (≈ 56 µM)
19 | CCc1ccnc2c1C(=O)c1ccccc1C2=O | – | – | – | – | – | – | – | – | – | – | – | – | – | – | – | 12.5 (≈ 52.7 µM)
20 | O=C1c2ccccc2-c2nccc3ccnc1c23 [SAMPANGINE] | – | – | – | – | – | – | – | – | – | – | – | – | – | – | – | 0.78 (≈ 3.36 µM)
